The source made the active and inactive calls. The calls are words filed in the database; no cut-off is given here.
Key:
HCT-116 [1] = assay: Increase in acetylated alpha-tubulin accumulation in human HCT116 cells after 8 hrs; type: functional, cell-based
Outline: (§1)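 HCT116 cells were treated for 8 h in McCoy5A medium with 0.1% DMSO over a range of concentrations. Acetylated α-tubulin and histone H4 were detected by Western blot and quantified, and EC50 values were estimated from the concentration curves.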

HCT-116 [2] = assay: Increase in acetylated histone H4 accumulation in human HCT116 cells after 8 hrs; type: functional, cell-based; outline: as §1
Histone deacetylase 1 = Histone deacetylase 1 (Homo sapiens, UniProt Q13547); assay: Inhibition of HDAC1
Histone deacetylase 4 = Histone deacetylase 4 (Homo sapiens, UniProt P56524); assay: Inhibition of HDAC4
[3] = biological target: T1, Protein deacetylase HDAC6 (Homo sapiens, UniProt Q9UBN7); assay: Inhibition of HDAC6
T1 sequence (Q9UBN7 whole entry): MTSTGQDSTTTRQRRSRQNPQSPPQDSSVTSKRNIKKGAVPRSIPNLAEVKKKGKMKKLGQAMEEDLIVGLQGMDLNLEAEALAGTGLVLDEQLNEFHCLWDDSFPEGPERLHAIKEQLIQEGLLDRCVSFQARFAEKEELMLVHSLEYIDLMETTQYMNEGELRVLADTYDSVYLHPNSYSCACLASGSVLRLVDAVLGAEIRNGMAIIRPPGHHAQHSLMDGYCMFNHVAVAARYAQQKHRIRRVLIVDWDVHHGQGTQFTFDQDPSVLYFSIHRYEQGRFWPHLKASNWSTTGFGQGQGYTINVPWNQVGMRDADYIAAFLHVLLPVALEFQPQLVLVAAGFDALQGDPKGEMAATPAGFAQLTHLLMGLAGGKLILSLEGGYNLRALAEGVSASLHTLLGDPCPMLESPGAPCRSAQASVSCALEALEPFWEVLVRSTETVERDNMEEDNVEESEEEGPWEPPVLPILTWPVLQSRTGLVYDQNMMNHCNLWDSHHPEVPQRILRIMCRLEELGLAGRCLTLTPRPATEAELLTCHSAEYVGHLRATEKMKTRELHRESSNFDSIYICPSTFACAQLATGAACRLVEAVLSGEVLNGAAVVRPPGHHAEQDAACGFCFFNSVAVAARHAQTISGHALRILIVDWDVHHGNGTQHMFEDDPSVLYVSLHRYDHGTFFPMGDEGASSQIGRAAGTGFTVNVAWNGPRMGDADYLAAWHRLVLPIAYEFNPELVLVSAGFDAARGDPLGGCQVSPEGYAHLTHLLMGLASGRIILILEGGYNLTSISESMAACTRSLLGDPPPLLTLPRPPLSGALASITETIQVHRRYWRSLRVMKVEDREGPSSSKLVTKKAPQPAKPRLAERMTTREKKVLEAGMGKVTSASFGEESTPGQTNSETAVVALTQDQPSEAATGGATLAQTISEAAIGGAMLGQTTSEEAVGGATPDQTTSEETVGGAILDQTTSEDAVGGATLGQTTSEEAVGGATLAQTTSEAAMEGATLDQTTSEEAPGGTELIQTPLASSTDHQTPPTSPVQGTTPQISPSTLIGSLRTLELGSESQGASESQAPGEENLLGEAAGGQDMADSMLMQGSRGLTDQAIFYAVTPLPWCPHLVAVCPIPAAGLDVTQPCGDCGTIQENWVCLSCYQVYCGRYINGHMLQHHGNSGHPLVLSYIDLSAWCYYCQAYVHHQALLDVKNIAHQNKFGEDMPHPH

Homo sapiens [4] = species on record: Homo sapiens; assay: Selectivity for HDAC6 over HDAC1
Homo sapiens [5] = species on record: Homo sapiens; assay: Selectivity for HDAC6 over HDAC4

Histone deacetylase 1, sequence (Q13547 whole entry): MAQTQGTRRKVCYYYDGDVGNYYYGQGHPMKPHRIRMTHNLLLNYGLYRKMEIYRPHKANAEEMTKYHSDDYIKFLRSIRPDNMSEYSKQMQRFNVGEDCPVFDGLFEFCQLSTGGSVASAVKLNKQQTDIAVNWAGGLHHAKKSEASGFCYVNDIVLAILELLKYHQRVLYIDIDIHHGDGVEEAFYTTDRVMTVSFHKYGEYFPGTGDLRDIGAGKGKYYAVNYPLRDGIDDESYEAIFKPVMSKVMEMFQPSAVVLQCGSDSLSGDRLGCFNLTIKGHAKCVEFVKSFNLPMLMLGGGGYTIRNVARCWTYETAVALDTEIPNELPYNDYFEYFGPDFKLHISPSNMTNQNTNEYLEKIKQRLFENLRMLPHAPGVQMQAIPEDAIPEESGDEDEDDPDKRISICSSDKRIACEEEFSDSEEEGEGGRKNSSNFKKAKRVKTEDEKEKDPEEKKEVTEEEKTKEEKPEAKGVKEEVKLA
Histone deacetylase 4, sequence (P56524 whole entry): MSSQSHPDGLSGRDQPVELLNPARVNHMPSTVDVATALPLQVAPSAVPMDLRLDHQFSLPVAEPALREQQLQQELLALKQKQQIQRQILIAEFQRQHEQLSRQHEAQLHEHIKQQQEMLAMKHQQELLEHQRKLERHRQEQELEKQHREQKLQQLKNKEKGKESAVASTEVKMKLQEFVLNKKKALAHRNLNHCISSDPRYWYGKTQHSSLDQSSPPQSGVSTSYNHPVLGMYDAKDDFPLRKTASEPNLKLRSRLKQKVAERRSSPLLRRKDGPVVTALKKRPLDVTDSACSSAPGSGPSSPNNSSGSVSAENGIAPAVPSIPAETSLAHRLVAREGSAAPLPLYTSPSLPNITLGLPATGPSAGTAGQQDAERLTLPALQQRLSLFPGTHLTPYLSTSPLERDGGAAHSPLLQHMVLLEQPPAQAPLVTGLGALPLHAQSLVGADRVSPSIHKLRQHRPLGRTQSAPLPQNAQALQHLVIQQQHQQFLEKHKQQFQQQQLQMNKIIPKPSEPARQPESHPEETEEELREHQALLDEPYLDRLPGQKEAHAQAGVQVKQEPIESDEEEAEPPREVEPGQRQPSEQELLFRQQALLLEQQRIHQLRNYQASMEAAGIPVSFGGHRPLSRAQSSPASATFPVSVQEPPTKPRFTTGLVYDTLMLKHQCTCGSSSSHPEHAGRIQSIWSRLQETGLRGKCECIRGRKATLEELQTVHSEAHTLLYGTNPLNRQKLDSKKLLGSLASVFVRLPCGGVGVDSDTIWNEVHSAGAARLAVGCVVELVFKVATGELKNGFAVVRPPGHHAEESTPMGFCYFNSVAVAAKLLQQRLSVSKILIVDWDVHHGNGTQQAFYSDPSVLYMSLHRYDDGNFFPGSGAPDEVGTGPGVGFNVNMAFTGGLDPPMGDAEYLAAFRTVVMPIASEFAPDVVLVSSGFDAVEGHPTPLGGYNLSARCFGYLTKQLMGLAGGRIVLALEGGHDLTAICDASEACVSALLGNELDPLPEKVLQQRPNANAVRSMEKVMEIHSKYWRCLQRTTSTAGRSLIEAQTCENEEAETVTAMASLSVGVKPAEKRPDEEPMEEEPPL

Structure (SMILES) | Activity (HCT-116 [1]) | IC50 (Histone deacetylase 1) [µM] | IC50 (Histone deacetylase 4) [µM] | IC50 [3] [µM] | Selectivity ratio (Homo sapiens [4]) | Selectivity ratio (Homo sapiens [5]) | also measured
CC(C)C(=O)SCCCCC[C@H](NC(=O)OC(C)(C)C)C(=O)NC1CCCCCC1 | Dose-dependent effect | – | – | – | – | – | –
CC(C)C(=O)SCCCCCCC(=O)Nc1cccc(-c2ccccc2)c1 | – | – | – | – | – | – | Activity (HCT-116 [2]): Active
CC(C)C(=O)SCCCCC[C@H](NC(=O)OC(C)(C)C)C(=O)NC1CCCC1 | Dose-dependent effect | – | – | – | – | – | –
CC(C)(C)OC(=O)N[C@@H](CCCCCS)C(=O)NC1CCCCCC1 | – | 0.9 | 0.84 | 0.023 | 39 | 37 | –
CC(C)C(=O)SCCCCC[C@H](NC(=O)OC(C)(C)C)C(=O)NC1CCCCC1 | Dose-dependent effect | – | – | – | – | – | –
CC(C)(C)OC(=O)N[C@@H](CCCCCS)C(=O)NC1CCCC1 | – | 1.21 | 1.03 | 0.029 | 42 | 36 | –
CC(C)C(=O)SCCCCC[C@H](NC(=O)OC(C)(C)C)C(=O)NC(C)(C)C | Dose-dependent effect | – | – | – | – | – | –
CC(C)C(=O)SCCCCCCC(=O)Nc1nc(-c2ccccc2)cs1 | Active | – | – | – | – | – | Activity (HCT-116 [2]): Active
CC(C)(C)OC(=O)N[C@@H](CCCCCS)C(=O)NC1CCCCC1 | – | 1.27 | 1.14 | 0.036 | 35 | 32 | –

— ChEMBL document CHEMBL1146857 (J Med Chem, 2006)
